# Results taken from ChEMBL document CHEMBL2034896, “Terpenoids from Chloranthus serratus and their anti-inflammatory activities” (J Nat Prod, 2012).
# Tested on: RAW264.7
# Experiment: Antiinflammatory activity in mouse RAW264.7 cells assessed as inhibition of LPS-stimulated nitric oxide production pretreated for 2 hrs before LPS challenge measured after 18 hrs by Griess method
# Type: functional, cell-based
# Outline: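 Murine RAW264.7 macrophages are stimulated with LPS, and NO released into the medium is measured. The read-out is an IC50.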
row,SMILES,IC50 [µM]
1,C[C@@H]1C[C@H]2[C@@H]3CCC4=CC(=O)C=C[C@]4(C)[C@@]3(F)[C@@H](O)C[C@]2(C)[C@@]1(O)C(=O)CO [DEXAMETHASONE],0.47
2,C=C1C[C@@H](O)[C@H]2C(C)(C)[C@@H](O)CC[C@]2(C)[C@H]1C/C=C(\C)C=O,> 10
3,COC(=O)/C(C)=C1\C(=O)[C@H](O)[C@]2(C)C3=C(C[C@@H]4[C@]5(OC(=O)C6=C5C[C@H]5[C@](O)(COC(=O)/C(C)=C/COC(=O)CCC(=O)OC6)[C@H]6C[C@H]6[C@]45C)[C@H]31)[C@H]1C[C@H]12 [SHIZUKAOL B],0.15
4,C=C1CC[C@@H]2[C@](C)(O)C[C@@]3(O)OC(=O)C(C)=C3[C@@]2(O)C1,> 10
5,CC1=C2C[C@@H]3[C@](C)(CCC[C@]3(C)O)C[C@@H]2OC1=O,> 10
6,CCO[C@]12OC(=O)C(C)=C1C1=C3[C@@](C)(C2=O)[C@@H]2C[C@@H]2[C@@]3(O)C[C@@H]2[C@]13OC(=O)C1=C3C[C@H]3[C@](O)(COC(=O)/C(C)=C/COC(=O)CCC(=O)OC1)[C@H]1C[C@H]1[C@]23C,> 10
7,CC1=C2C[C@@H]3[C@](C)(CCC[C@]3(C)O)C[C@]2(O)OC1=O,> 10
8,COC(=O)/C(C)=C1/C(=O)[C@H](O)[C@]2(C)C3=C1[C@]14OC(=O)C(COC(C)=O)=C1C[C@H]1C[C@H]5C[C@H]5[C@]1(C)[C@@H]4C[C@]3(O)[C@H]1C[C@H]12 [SHIZUKAOL D],7.22
9,CC1=C2C3=C4C(=C[C@@H]5[C@]36OC(=O)C3=C6C[C@H]6[C@](O)(COC(=O)/C(C)=C/COC(=O)CCC(=O)OC3)[C@H]3C[C@H]3[C@]56C)[C@H]3C[C@H]3[C@]4(C)[C@@H](O)[C@@]2(O)OC1=O,0.22
10,C=C1CC[C@H]2C(C)(C)[C@@H](O)CC[C@]2(C)[C@H]1C/C=C(\C)C=O,> 10
